Experimental data: paper PMC6911266 (Nature, 2019)
Numbering of substitutions follows the chain as printed.

Key:
[1] = Uptake in control liposomes; assay type: biochemical; conditions: 100 nM [3H]-drug, liposomes without PfCRT
Outline: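 Control liposomes lack PfCRT and are loaded with 100 mM KPi, pH 7.5, and 2 mM β-mercaptoethanol. They are diluted into 100 mM Tris/Mes, pH 5.5, with 100 nM [3H]-CQ (5.45 Ci/mmol) or [3H]-PPQ (15 Ci/mmol) for 1 min. Non-specific filter binding, measured as mock uptake without liposomes, is subtracted. Data come from 2 independent experiments, each with 4 technical replicates.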

[2] = system: P. falciparum WT (3D7) parasite line; experiment: Piperaquine survival assay; assay type: cell-based, Plasmodium falciparum; conditions: vs no-drug control
[3] = system: P. falciparum 7G8^7G8+C350R parasite line; experiment: Piperaquine survival assay; assay type: cell-based, Plasmodium falciparum; conditions: vs no-drug control
[4] = system: P. falciparum 7G8^7G8+F145I parasite line; experiment: [3H]-drug accumulation assay in cultured parasites; assay type: cell-based, Plasmodium falciparum; conditions: 60 min, trophozoites
Outline: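 Sorbitol-synchronized early trophozoites (24–26 h) were magnet-purified and resuspended in bicarbonate-free RPMI 1640 (25 mM HEPES, 10 mM glucose, 0.2 mM hypoxanthine, pH 7.4), counted by hemocytometer. They were mixed with an equal volume of radiolabelled drug (10 nM [3H]-CQ before mixing) for 1 h at 37°C, spun through dibutyl phthalate, then scintillation counted. CAR was internal/external drug, corrected for uninfected erythrocytes, per 10^6 cells at 75 fl; 4–6 assays in duplicate.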

[5] = system: P. falciparum ring-stage parasites; experiment: Piperaquine survival assay, summary in text; assay type: cell-based, Plasmodium falciparum
PfCRT 7G8 = target: T1, PfCRT 7G8 (Plasmodium falciparum, UniProt W7FI62); experiment: Equilibrium dialysis binding, PfCRT variant in nanodiscs; conditions: for Bmax, binding at pH 5.5 / Bmax, binding at pH 7.5: equilibrium dialysis
T1 sequence (W7FI62 1-424): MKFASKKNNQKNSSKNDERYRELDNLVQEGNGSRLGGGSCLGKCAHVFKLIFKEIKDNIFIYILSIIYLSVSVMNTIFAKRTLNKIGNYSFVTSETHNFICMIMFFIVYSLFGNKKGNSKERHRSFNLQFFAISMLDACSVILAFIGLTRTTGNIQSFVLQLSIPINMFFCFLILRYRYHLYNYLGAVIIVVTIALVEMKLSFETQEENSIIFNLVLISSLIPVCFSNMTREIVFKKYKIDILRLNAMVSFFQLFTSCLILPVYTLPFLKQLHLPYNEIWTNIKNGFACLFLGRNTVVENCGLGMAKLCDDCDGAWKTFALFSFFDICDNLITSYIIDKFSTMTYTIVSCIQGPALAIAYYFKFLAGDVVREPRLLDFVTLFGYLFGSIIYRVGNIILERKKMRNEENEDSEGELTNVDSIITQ

PfCRT Dd2 = target: T2, PfCRT Dd2 (Plasmodium falciparum, UniProt Q9N623, A220S/I356T/K76T/M74I/N326S/N75E/Q271E/R371I); experiment: as above; conditions: for Bmax, binding at pH 5.5 / Bmax, binding at pH 7.5: equilibrium dialysis
T2 sequence (Q9N623 1-424 M74I/N75E/K76T/A220S/Q271E/N326S/I356T/R371I): T1 sequence (W7FI62 1-424) with S72C, M74I, N75E, Q271E, D326S, L356T, R371I

[6] = system: P. falciparum 7G8^7G8 parasite line; experiment: Piperaquine survival assay; assay type: cell-based, Plasmodium falciparum; conditions: vs no-drug control
PfCRT 7G8+C350R = target: T3, PfCRT 7G8+C350R (Plasmodium falciparum, UniProt W7FI62, C350R); experiment: Transport; assay type: biochemical; conditions: for 1-min uptake, transport in proteoliposomes: 100 nM [3H]-drug, inwardly-directed pH gradient; for Vmax, transport in proteoliposomes: initial rates over 3 s, Michaelis-Menten fit; for transport activity (in words): proteoliposomes
T3 sequence (W7FI62 1-424 C350R): T1 sequence (W7FI62 1-424) with C350R

[7] = binding at pH 5.5, equilibrium dialysis, pH 5.5
[8] = binding at pH 7.5, equilibrium dialysis, pH 7.5

In the case of `Clc1ccc2c(N3CCN(CCCN4CCN(c5ccnc6cc(Cl)ccc56)CC4)CC3)ccnc2c1` [PPQ, piperaquine], the “1-min uptake in control liposomes” value [1] is reported as 0.09 ± 0.01 nmol/mg, the “PSA 3.125 nM, percent survival” value ([2]; 3.125 nM PPQ 48 h) is reported as 81.2 ± 19.6% and the “PSA 6.25 nM, percent survival” value ([2]; 6.25 nM PPQ 48 h) is reported as 12.1 ± 6.8%. The “PSA 12.5 nM, percent survival” value ([2]; 12.5 nM PPQ 48 h) was 7.2 ± 1.5%, the “PSA 25 nM, percent survival” value ([2]; 25 nM PPQ 48 h) was 11.0 ± 1.7% and the “PSA 50 nM, percent survival” value ([2]; 50 nM PPQ 48 h) was 4.9 ± 1.1%. For the same compound, the “PSA 100 nM, percent survival” value ([2]; 100 nM PPQ 48 h) was 1.3 ± 0.35%, the “PSA 200 nM, percent survival” value ([2]; 200 nM PPQ 48 h) was 1.2 ± 0.54% and the “PSA 400 nM, percent survival” value ([2]; 400 nM PPQ 48 h) was 0.61 ± 0.19%. The “PSA 800 nM, percent survival” value ([2]; 800 nM PPQ 48 h) was 0.62 ± 0.16%, the “PSA 1600 nM, percent survival” value ([2]; 1600 nM PPQ 48 h) was 0.51 ± 0.17% and the “PSA 3.125 nM, percent survival” value ([3]; 3.125 nM PPQ 48 h) was 96.6 ± 2.4%. The “PSA 6.25 nM, percent survival” value ([3]; 6.25 nM PPQ 48 h) was 90.7 ± 5.1%, the “PSA 12.5 nM, percent survival” value ([3]; 12.5 nM PPQ 48 h) was 79.8 ± 5.5% and the “PSA 25 nM, percent survival” value ([3]; 25 nM PPQ 48 h) was 62.1 ± 9.6%. For the same compound, the “PSA 50 nM, percent survival” value ([3]; 50 nM PPQ 48 h) was 31.8 ± 9.3%, the “PSA 100 nM, percent survival” value ([3]; 100 nM PPQ 48 h) was 7.7 ± 2.5% and the “PSA 200 nM, percent survival” value ([3]; 200 nM PPQ 48 h) was 9.5 ± 1.2%. For the same compound, the “PSA 400 nM, percent survival” value ([3]; 400 nM PPQ 48 h) was 10.5 ± 1.1%, the “PSA 800 nM, percent survival” value ([3]; 800 nM PPQ 48 h) was 6.6 ± 0.46% and the “PSA 1600 nM, percent survival” value ([3]; 1600 nM PPQ 48 h) was 5.9 ± 0.9%. The “[3H]-PPQ CAR (cellular accumulation ratio)” value ([4]; 20 nM [3H]-PPQ) was 1125.6 ± 59.6, the “survival in PPQ survival assay” value ([5]; PPQ-S parasites, concentrations of 200 nM or more) was ≤ 1% and the “survival in PPQ survival assay” value ([5]; standard assay concentration of 200 nM PPQ, 48 h, edited 7G8+F145I and 7G8+C350R lines (Fig. 3l)) was 9–10%. The Kd (PfCRT 7G8; [7]) was 90 ± 20 nM, the Kd (PfCRT 7G8; [8]) was 220 ± 40 nM and the “Bmax, binding at pH 5.5” value (PfCRT 7G8; pH 5.5) was 0.40 ± 0.01 mol CQ/mol PfCRT. The “Bmax, binding at pH 7.5” value (PfCRT 7G8; pH 7.5) was 0.40 ± 0.02 mol CQ/mol PfCRT, the Kd (PfCRT Dd2; [7]) was 80 ± 10 nM and the Kd (PfCRT Dd2; [8]) was 220 ± 30 nM. For the same compound, the “Bmax, binding at pH 5.5” value (PfCRT Dd2; pH 5.5) was 0.39 ± 0.01 mol CQ/mol PfCRT, the “Bmax, binding at pH 7.5” value (PfCRT Dd2; pH 7.5) was 0.39 ± 0.02 mol CQ/mol PfCRT and the “PSA 3.125 nM, percent survival” value ([6]; 3.125 nM PPQ 48 h) was 93.8 ± 3.5%. The “PSA 6.25 nM, percent survival” value ([6]; 6.25 nM PPQ 48 h) was 87.1 ± 3.5%, the “PSA 12.5 nM, percent survival” value ([6]; 12.5 nM PPQ 48 h) was 76.7 ± 5.1% and the “PSA 25 nM, percent survival” value ([6]; 25 nM PPQ 48 h) was 48.3 ± 5.5%. The “PSA 50 nM, percent survival” value ([6]; 50 nM PPQ 48 h) was 4.9 ± 1.3%, the “PSA 100 nM, percent survival” value ([6]; 100 nM PPQ 48 h) was 1.6 ± 0.3% and the “PSA 200 nM, percent survival” value ([6]; 200 nM PPQ 48 h) was 1.4 ± 0.2%. The “PSA 400 nM, percent survival” value ([6]; 400 nM PPQ 48 h) was 0.66 ± 0.20%, the “PSA 800 nM, percent survival” value ([6]; 800 nM PPQ 48 h) was 0.56 ± 0.17% and the “PSA 1600 nM, percent survival” value ([6]; 1600 nM PPQ 48 h) was 0.54 ± 0.20%. The “1-min uptake, transport in proteoliposomes” value (PfCRT 7G8+C350R) was 0.82 ± 0.07 nmol/mg, the “Vmax, transport in proteoliposomes” value (PfCRT 7G8+C350R) was 153.00 ± 3.10 nmol/mg/min and the “transport activity (in words)” value (PfCRT 7G8+C350R) was “substantially increased”.
In the case of `CCN(CC)CCCC(C)Nc1ccnc2cc(Cl)ccc12` (stereo not shown) [CQ, chloroquine], the “1-min uptake in control liposomes” value [1] is reported as 0.12 ± 0.02 nmol/mg, the “[3H]-CQ CAR (cellular accumulation ratio)” value ([4]; 5 nM [3H]-CQ) is reported as 388.4 ± 38.9 and the Kd (PfCRT 7G8; [7]) is reported as 210 ± 60 nM. For the same compound, the Kd (PfCRT 7G8; [8]) was 280 ± 60 nM, the “Bmax, binding at pH 5.5” value (PfCRT 7G8; pH 5.5) was 0.40 ± 0.03 mol CQ/mol PfCRT and the “Bmax, binding at pH 7.5” value (PfCRT 7G8; pH 7.5) was 0.38 ± 0.02 mol CQ/mol PfCRT. The Kd (PfCRT Dd2; [7]) was 200 ± 40 nM, the Kd (PfCRT Dd2; [8]) was 310 ± 40 nM and the “Bmax, binding at pH 5.5” value (PfCRT Dd2; pH 5.5) was 0.42 ± 0.04 mol CQ/mol PfCRT. For the same compound, the “Bmax, binding at pH 7.5” value (PfCRT Dd2; pH 7.5) was 0.38 ± 0.01 mol CQ/mol PfCRT, the “1-min uptake, transport in proteoliposomes” value (PfCRT 7G8+C350R) was 0.80 ± 0.21 nmol/mg and the “Vmax, transport in proteoliposomes” value (PfCRT 7G8+C350R) was 17.97 ± 0.87 nmol/mg/min. The “transport activity (in words)” value (PfCRT 7G8+C350R) was “reduced uptake”.
